Source: ChEMBL document CHEMBL4689842, “EUbOPEN Chemogenomics Library wave 1” (2021)

Tests used:
Fibroblast = experiment: Incucyte cell viability with human fibroblast; format: toxicity, cell-based; conditions: 10 µM, compound concentration 10 uM; further: filed as whole numbers so only -1 and 0 and 1 occur
U2OS = experiment: Multiplex assay against U2OS; format: toxicity, cell-based; conditions: human
Outline: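 Cells were classed with CellPathfinder machine-learning gating, first as Hoechst high-intensity objects or normal cells, then (normal cells) as healthy, pyknosed or fragmented nuclei, and finally (pyknosed cells) as mitotic or apoptotic. Staining of live cells at seeding used Hoechst33342, BioTracker Green Microtubule Cytoskeleton Dye, MitoTracker Red and Annexin V Alexa Fluor 680, with imaging on a CQ1 microscope at 37°C and 5% CO2 after compound addition. Tubulin, mitochondrial-mass and membrane-permeability phenotypes are per cents of healthy-nucleus cells.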

[1] = 12 h, 1 µM, compound concentration 1 uM, replicate 1
[2] = 12 h, 1 µM, compound concentration 1 uM, replicate 2
[3] = 12 h, 10 µM, compound concentration 10 uM, replicate 1
[4] = 12 h, 10 µM, compound concentration 10 uM, replicate 2
[5] = 24 h, 1 µM, compound concentration 1 uM, replicate 1
[6] = 24 h, 1 µM, compound concentration 1 uM, replicate 2
[7] = 24 h, 10 µM, compound concentration 10 uM, replicate 1
[8] = 24 h, 10 µM, compound concentration 10 uM, replicate 2

Compound: Cc1c(Nc2ccc(S(=O)(=O)N3CCN(C)CC3)cc2F)nc2ccc(Nc3cnn(C4CC4)c3)cn2c1=O
- Growth Rate (Fibroblast; 0 h, replicate number 2, timepoint 0 hours): 0
- Growth Rate (Fibroblast; 6 h, replicate number 1, timepoint 6 hours): 0
- Growth Rate (Fibroblast; 12 h, replicate number 1, timepoint 12 hours): 0
- Growth Rate (Fibroblast; 18 h, replicate number 1, timepoint 18 hours): 0
- Growth Rate (Fibroblast; 24 h, replicate number 1, timepoint 24 hours): 0
- Growth Rate (Fibroblast; 24 h, replicate number 2, timepoint 24 hours): 1
- Population Apoptotic (%) (U2OS; [1]): 50%
- Population Fragmented Nuclei (%) (U2OS; [1]): 7%
- Population Healthy Nuclei (%) (U2OS; [1]): 81%
- Population Hoechst High Intensity Objects (%) (U2OS; [1]): 3%
- Population Membrane Permeable-Phenotype (%) (U2OS; [1]): 58%
- Population Mitochondria Different-Phenotype (%) (U2OS; [1]): 9%
- Population Mitotic Cells (%) (U2OS; [1]): 50%
- Population Normal (%) (U2OS; [1]): 96%
- Population Pyknosed Nuclei (%) (U2OS; [1]): 11%
- Population Tubulin-Different-Phenotype (%) (U2OS; [1]): 53%
- Total Cell Count (U2OS; [1]): 194
- Population Apoptotic (%) (U2OS; [2]): 0%
- Population Fragmented Nuclei (%) (U2OS; [2]): 3%
- Population Healthy Nuclei (%) (U2OS; [2]): 93%
- Population Hoechst High Intensity Objects (%) (U2OS; [2]): 6%
- Population Membrane Permeable-Phenotype (%) (U2OS; [2]): 40%
- Population Mitochondria Different-Phenotype (%) (U2OS; [2]): 18%
- Population Mitotic Cells (%) (U2OS; [2]): 100%
- Population Normal (%) (U2OS; [2]): 93%
- Population Pyknosed Nuclei (%) (U2OS; [2]): 3%
- Population Tubulin-Different-Phenotype (%) (U2OS; [2]): 34%
- Total Cell Count (U2OS; [2]): 124
- Population Apoptotic (%) (U2OS; [3]): 27%
- Population Fragmented Nuclei (%) (U2OS; [3]): 2%
- Population Healthy Nuclei (%) (U2OS; [3]): 91%
- Population Hoechst High Intensity Objects (%) (U2OS; [3]): 3%
- Population Membrane Permeable-Phenotype (%) (U2OS; [3]): 7%
- Population Mitochondria Different-Phenotype (%) (U2OS; [3]): 21%
- Population Mitotic Cells (%) (U2OS; [3]): 72%
- Population Normal (%) (U2OS; [3]): 96%
- Population Pyknosed Nuclei (%) (U2OS; [3]): 5%
- Total Cell Count (U2OS; [3]): 459
- Population Apoptotic (%) (U2OS; [4]): 37%
- Population Fragmented Nuclei (%) (U2OS; [4]): 9%
- Population Healthy Nuclei (%) (U2OS; [4]): 82%
- Population Hoechst High Intensity Objects (%) (U2OS; [4]): 15%
- Population Membrane Permeable-Phenotype (%) (U2OS; [4]): 9%
- Population Mitochondria Different-Phenotype (%) (U2OS; [4]): 32%
- Population Mitotic Cells (%) (U2OS; [4]): 62%
- Population Normal (%) (U2OS; [4]): 84%
- Population Pyknosed Nuclei (%) (U2OS; [4]): 7%
- Population Tubulin-Different-Phenotype (%) (U2OS; [4]): 20%
- Total Cell Count (U2OS; [4]): 603
- Population Apoptotic (%) (U2OS; [5]): 50%
- Population Fragmented Nuclei (%) (U2OS; [5]): 10%
- Population Healthy Nuclei (%) (U2OS; [5]): 80%
- Population Hoechst High Intensity Objects (%) (U2OS; [5]): 1%
- Population Membrane Permeable-Phenotype (%) (U2OS; [5]): 37%
- Population Mitochondria Different-Phenotype (%) (U2OS; [5]): 15%
- Population Mitotic Cells (%) (U2OS; [5]): 50%
- Population Normal (%) (U2OS; [5]): 98%
- Population Pyknosed Nuclei (%) (U2OS; [5]): 9%
- Population Tubulin-Different-Phenotype (%) (U2OS; [5]): 33%
- Total Cell Count (U2OS; [5]): 275
- Population Apoptotic (%) (U2OS; [6]): 42%
- Population Fragmented Nuclei (%) (U2OS; [6]): 6%
- Population Healthy Nuclei (%) (U2OS; [6]): 87%
- Population Hoechst High Intensity Objects (%) (U2OS; [6]): 5%
- Population Membrane Permeable-Phenotype (%) (U2OS; [6]): 19%
- Population Mitochondria Different-Phenotype (%) (U2OS; [6]): 10%
- Population Mitotic Cells (%) (U2OS; [6]): 57%
- Population Normal (%) (U2OS; [6]): 94%
- Population Pyknosed Nuclei (%) (U2OS; [6]): 6%
- Population Tubulin-Different-Phenotype (%) (U2OS; [6]): 19%
- Total Cell Count (U2OS; [6]): 152
- Population Apoptotic (%) (U2OS; [7]): 50%
- Population Fragmented Nuclei (%) (U2OS; [7]): 3%
- Population Healthy Nuclei (%) (U2OS; [7]): 91%
- Population Hoechst High Intensity Objects (%) (U2OS; [7]): 2%
- Population Membrane Permeable-Phenotype (%) (U2OS; [7]): 5%
- Population Mitochondria Different-Phenotype (%) (U2OS; [7]): 15%
- Population Mitotic Cells (%) (U2OS; [7]): 50%
- Population Normal (%) (U2OS; [7]): 97%
- Population Pyknosed Nuclei (%) (U2OS; [7]): 5%
- Population Tubulin-Different-Phenotype (%) (U2OS; [7]): 26%
- Total Cell Count (U2OS; [7]): 480
- Population Apoptotic (%) (U2OS; [8]): 30%
- Population Fragmented Nuclei (%) (U2OS; [8]): 5%
- Population Healthy Nuclei (%) (U2OS; [8]): 85%
- Population Hoechst High Intensity Objects (%) (U2OS; [8]): 11%
- Population Membrane Permeable-Phenotype (%) (U2OS; [8]): 10%
- Population Mitochondria Different-Phenotype (%) (U2OS; [8]): 26%
- Population Mitotic Cells (%) (U2OS; [8]): 69%
- Population Normal (%) (U2OS; [8]): 88%
- Population Pyknosed Nuclei (%) (U2OS; [8]): 9%
- Population Tubulin-Different-Phenotype (%) (U2OS; [8]): 20%
- Total Cell Count (U2OS; [8]): 644
